Common to all, as to type: cell-based, rat
Assay [1] has as its system nicotinic cholinergic-stimulated catecholamine release in PC12 cells. Put plainly: Nicotine-stimulated norepinephrine secretion from PC12 cells. A digest of the protocol: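 PC12 cells were washed, then stimulated with nicotine (60 µM) in secretion medium in the presence of graded concentrations of the CHGB-derived test peptide. Maximal effect was taken at 10 µM peptide. Human CHGA[352–372] served as the positive control. Norepinephrine release was measured and each experiment was repeated 3 times.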

The test system of assay [2] is nicotine-triggered uptake of 45Ca2+ in PC12 cells. Put plainly: Nicotinic cholinergic signal transduction: 45Ca2+ uptake. The settings on record: nicotine 60 µM, 45Ca2+ 2 µCi/ml, 5 minutes. The procedure, abridged:
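PC12 cells were plated on poly-L-lysine-coated dishes 2 days ahead and rinsed every 15 min for 1 h at 37°C in secretion buffer (150 mM NaCl, 5 mM KCl, 2 mM CaCl2, 10 mM Hepes, pH 7.4). Cells were exposed to ⁴⁵Ca²⁺ with drugs in Ca²⁺-free buffer for 5 min at room temperature. Uptake was stopped with ice-cold 1 mM LaCl3, followed by lysis and scintillation counting (cpm/well). Results are mean ± SEM.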

Assay [3] concerns membrane depolarization-stimulated catecholamine release in PC12 cells. Put plainly: KCl. The settings on record: KCl 55 mM, CHGB full-length or plasmin-digested, repeated 3 times. The procedure, abridged:
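Rat PC12 cells (passage 10–25) grown in high-glucose DMEM with 10% horse serum and 5% FBS at 37°C in 6% CO2. After washing, cells were stimulated with KCl (55 mM) in secretion medium, with recombinant human CHGB (3.0 µM), either full-length or pre-digested with plasmin (10 µM CHGB, 2 µM plasmin, Tris-Cl pH 8.0, 150 mM NaCl, 1 hr). Three experiments.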

With catestatin, the “efficacy (maximal effect), inhibition of nicotinic cholinergic secretion” value in assay [1] (nicotine 60 µM, at 10 µM peptide) is reported as ~ 100%. The IC50 – broadly, the midpoint of a concentration-inhibition curve – in assay [1] (read-out: potency (IC50) to inhibit nicotinic cholinergic-stimulated catecholamine secretion, nicotine 60 µM, repeated 3 times) stood at 450 nM. For the same molecule, in assay [2], the “inhibition of nicotine-stimulated uptake of 45Ca2+” value was ~ 82%.

B1: CHGB: purified human recombinant mature CHGB (657 residues) with carboxy-terminal … tag, expressed in E. coli (protein, UniProt P05060 21-677, looked up)
Secretogranin-1: MPVDNRNHNEGMVTRCIIEVLSNALSKSSAPPITPECRQVLKTSRKDVKDKETTENENTKFEVRLLRDPADASEAHESSSRGEAGAPGEEDIQGPTKADTEKWAEGGGHSRERADEPQWSLYPSDSQVSEEVKTRHSEKSQREDEEEEEGENYQKGERGEDSSEEKHLEEPGETQNAFLNERKQASAIKKEELVARSETHAAGHSQEKTHSREKSSQESGEETGSQENHPQESKGQPRSQEESEEGEEDATSEVDKRRTRPRHHHGRSRPDRSSQGGSLPSEEKGHPQEESEESNVSMASLGEKRDHHSTHYRASEEEPEYGEEIKGYPGVQAPEDLEWERYRGRGSEEYRAPRPQSEESWDEEDKRNYPSLELDKMAHGYGEESEEERGLEPGKGRHHRGRGGEPRAYFMSDTREEKRFLGEGHHRVQENQMDKARRHPQGAWKELDRNYLNYGEEGAPGKWQQQGDLQDTKENREEARFQDKQYSSHHTAEKRKRLGELFNPYYDPLQWKSSHFERRDNMNDNFLEGEEENELTLNEKNFFPEYNYDWWEKKPFSEDVNWGYEKRNLARVPKLDLKRQYDRVAQLDQLLHYRKKSAEFPDFYDSEEPVSTHQEAENEKDRADQTVLTEDEKKELENLAAMDLELQKIAEKFSQRG
modifications: C-terminal tag
As for B1, the “reduction of membrane depolarization-stimulated catecholamine release” value in assay [3] is on record as ~ 23%.
